Experimental data pooled from the literature.
Protocols differ between the studies behind these lines.
CHEK1: Serine/threonine-protein kinase Chk1 (CHEK1, Homo sapiens, UniProt O14757)
PTPN22: Tyrosine-protein phosphatase non-receptor type 22 (PTPN22, Homo sapiens, UniProt Q9Y2R2)
DDR2: Discoidin domain-containing receptor 2 (DDR2, Homo sapiens, UniProt Q16832)
PRMT1: Protein arginine N-methyltransferase 1 (PRMT1, Homo sapiens, UniProt Q99873)
PDE1C: Dual specificity calcium/calmodulin-dependent 3',5'-cyclic nucleotide phosphodiesterase 1C (PDE1C, Homo sapiens, UniProt Q14123)
SLC6A3: Sodium-dependent dopamine transporter (SLC6A3, Homo sapiens, UniProt Q01959)

SMILES | target | effect on | action | technique | pH | IC50 [nM]
OCc1ccc(-c2ccc(-c3[nH]nc4c3Cc3cc(O)ccc3-4)cc2)cc1 | CHEK1 | enzyme activity | inhibitor |  |  | > 10000
CC(C)N(C(=S)SSC(=S)N(C(C)C)C(C)C)C(C)C | PTPN22 | enzyme activity | inhibitor | fluorescence | pH 6.5 | 7000
CCN(CC)C(=O)c1cnn2c(-c3cccc(C(F)(F)F)c3)ccnc12 | Toll-like receptor 8 (TLR8, Homo sapiens, UniProt Q9NR97) | reporter gene |  |  |  | > 20000
CNC(=O)c1cc2c(Oc3ccc(NC(=O)C4(C(=O)Nc5ccc(F)cc5)CC4)cc3)ccnc2cc1OC | DDR2 | enzyme activity | inhibitor | radiometric |  | 41
CC(C)C1=CC[C@H]2C(=C1)CC[C@@H]1[C@]2(C)CCC[C@@]1(C)C(=O)O | ATP-citrate synthase (ACLY, Homo sapiens, UniProt P53396) | enzyme activity | inhibitor |  |  | > 20000
OCc1ccc2c(c1)-c1n[nH]c(-c3ccc(-c4ccc(O)cc4)cc3)c1C2 | CHEK1 | enzyme activity | inhibitor |  |  | 4.4
Nc1ncnc2c1ncn2[C@@H]1O[C@H](CN(CC[C@H](N)C(=O)O)Cc2ccc3ccccc3c2)[C@@H](O)[C@H]1O | PRMT1 | enzyme activity | inhibitor |  |  | > 50000
CO[C@H]1O[C@H](COS(=O)(=O)O)[C@@H](O[C@@H]2O[C@@H](C(=O)O)[C@@H](O[C@H]3O[C@H](COS(=O)(=O)O)[C@@H](O[C@@H]4O[C@H](C(=O)O)[C@@H](O[C@H]5O[C@H](COS(=O)(=O)O)[C@@H](O)[C@H](O)[C@H]5NS(=O)(=O)O)[C@H](O)[C@H]4O)[C@H](OS(=O)(=O)O)[C@H]3NS(=O)(=O)O)[C@H](O)[C@H]2OS(=O)(=O)O)[C@H](O)[C@H]1NS(=O)(=O)O | Coagulation factor XI (F11, Homo sapiens, UniProt P03951) | enzyme activity | inhibitor | absorbance | pH 7.4 | > 360000
COc1cc(C[C@H]2C(=O)OC[C@@H]2Cc2ccc(OC)c(OC)c2)ccc1O | cAMP and cAMP-inhibited cGMP 3',5'-cyclic phosphodiesterase 10A (PDE10A, Homo sapiens, UniProt Q9Y233) | enzyme activity | inhibitor |  |  | > 5000
COc1cc(-c2ccc3c(c2)Nc2ccc(N)cc2NC3=O)ccc1[N+](=O)[O-] | CHEK1 | enzyme activity | inhibitor |  |  | 16.6
CSc1ccc(/C=C2/C(C)=C(CC(=O)O)c3cc(F)ccc32)cc1 | PDE1C | enzyme activity | inhibitor |  |  | > 100000
CCn1ncc2c1-c1cnc(N)c(c1)O[C@H](C)c1cc(F)ccc1-c1nn(C)nc1C2 | Activated CDC42 kinase 1 (TNK2, Homo sapiens, UniProt Q07912) | enzyme activity | inhibitor | radiometric |  | 77
Clc1ccc(C(c2ccccc2)c2nnnn2CCCCN2CCN(CCCc3ccccc3)CC2)cc1 (stereo not drawn) | SLC6A3 | transporter uptake | inhibitor |  |  | 415
N=C(NCCCSC[C@H]1O[C@@H](n2cnc3c(NCCCc4ccccc4)ncnc32)[C@H](O)[C@@H]1O)NC1CC1 | PRMT1 | enzyme activity | inhibitor | fluorescence |  | 1180
Cc1ccc(NC(=O)c2ccc(C)c(C(F)(F)F)c2)cc1C#Cc1nn(C2CCC(O)CC2)c2ncnc(N)c12 (stereo not drawn) | DDR2 | enzyme activity | inhibitor | radiometric |  | 65
c1ccc(CCC2CCN(CCCn3nnnc3C(c3ccccc3)c3ccccc3)CC2)cc1 | SLC6A3 | transporter uptake | inhibitor |  |  | 726
COc1cc(-c2ccc3c(c2)Nc2ncccc2NC3=O)ccc1[N+](=O)[O-] | CHEK1 | enzyme activity | inhibitor |  |  | > 10000

SMILES | target | effect on | action | technique | pH | IC50 [nM]
CCN(CC)C(=O)CC(c1ccc2c(c1)OCO2)c1c(O)cc(OC)cc1OC (stereo not drawn) | Nuclear receptor ROR-gamma (Mus musculus, UniProt P51450) | reporter gene |  |  |  | > 50000
CCCC[C@H](NC(=O)[C@H](C)c1c(C)[nH]c2ccc(O)cc12)c1ncc(-c2cc3ccccc3nc2OC)[nH]1 | Histone deacetylase 5 (HDAC5, Homo sapiens, UniProt Q9UQL6) | enzyme activity | inhibitor |  |  | > 45000
COC(=O)Cc1ccc2c(c1)NC(=O)c1cc(C)c(-c3cccc(NC(C)=O)c3)cc1N2 | CHEK1 | enzyme activity | inhibitor |  |  | > 10000
O=C1CSC(=S)N1NC(=S)SSC(=S)NN1C(=O)CSC1=S | PTPN22 | enzyme activity | inhibitor | fluorescence | pH 6.5 | 3000
N=C(NCCCSC[C@H]1O[C@@H](n2cnc3c(NCCCc4ccccc4)ncnc32)[C@H](O)[C@@H]1O)NC1CCC1 | PRMT1 | enzyme activity | inhibitor | fluorescence |  | 249
COc1cc(-c2ccc3c(c2)Nc2ccc(NC(=O)c4cc[nH]n4)cc2NC3=O)ccc1[N+](=O)[O-] | CHEK1 | enzyme activity | inhibitor |  |  | 9.06
CC/C=C\C/C=C\C/C=C\C/C=C\C/C=C\CCCC(=O)O | DNA topoisomerase 1 (TOP1, Homo sapiens, UniProt P11387) | enzyme activity | inhibitor |  |  | 20000
O=C1NC(=O)C(Cc2ccc3cc(OCc4ccccc4F)ccc3c2)S1 (stereo not drawn) | Pantothenate kinase 3 (PANK3, Homo sapiens, UniProt Q9H999) | enzyme activity | inhibitor | radiometric |  | 5000
Clc1ccc(C(c2ccccc2)c2nnnn2CCCCN2CCC(Cc3ccc(Cl)c(Cl)c3)CC2)cc1 (stereo not drawn) | SLC6A3 | transporter uptake | inhibitor |  |  | 550
C/C(=N\O)c1ccc(-c2ccc(O)c(Cl)c2)c(Cl)c1O | Solute carrier family 2, facilitated glucose transporter member 1 (SLC2A1, Homo sapiens, UniProt P11166) | transporter uptake | inhibitor | radiometric |  | 7000
Fc1ccc(C(c2ccc(F)cc2)c2nnnn2CCCCN2CCC(Cc3ccc(Cl)c(Cl)c3)CC2)cc1 | SLC6A3 | transporter uptake | inhibitor |  |  | 608
CN1C(=O)c2c(nn(Cc3ccc(-c4cccc(F)n4)cc3)c2Nc2ccccc2)N2C1=N[C@@H]1CCC[C@@H]12 | PDE1C | enzyme activity | inhibitor | radiometric |  | 0.053
COC(=O)Cc1ccc2c(c1)NC(=O)c1ccc(-c3cccc4ccccc34)cc1N2 | CHEK1 | enzyme activity | inhibitor |  |  | > 10000
Clc1ccc(CC2CCN(CCCCn3nnnc3C(c3ccccc3)c3ccccc3)CC2)cc1Cl | SLC6A3 | transporter uptake | inhibitor |  |  | 488
CC(C)(C)OC(=O)NCCCCOc1ccc(Cl)cc1NC(=O)Nc1cnc(C#N)cn1 | CHEK1 | enzyme activity | inhibitor |  |  | 8370
COc1ccc2c(Oc3ccc4c(C(=O)Nc5ccccc5N)cccc4c3)ccnc2c1 | Ephrin type-B receptor 4 (EPHB4, Homo sapiens, UniProt P54760) | enzyme activity | inhibitor |  |  | > 500
